Assay results: ChEMBL document CHEMBL4680071, “Structure guided generation of thieno[3,2-d]pyrimidin-4-amine Mycobacterium tuberculosis bd oxidase inhibitors” (RSC Med Chem, 2021)

Experiments:
[1] = Inhibition of cytochrome-bd oxidase in Mycobacterium bovis BCG assessed as replicating ATP by measuring ATP depletion incubated for 15 hrs in presence of Q203 by BacTiter-Glo luminescence assay; design: species or system Mycobacterium tuberculosis variant bovis BCG
In short: (§1)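 Cultures grown in Middlebrook 7H9 with 0.05% Tween 80, 0.5% glycerol, BSA fraction V, D-glucose and NaCl. Cells pelleted, resuspended in glycerol-free medium at about 10^7 CFU/mL, added to compound dilutions. Plates incubated 15 h at 37°C. BacTiter-Glo reagent added, luminescence read after 12 min to give ATP level. IC50 from curve fitting.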

[2] = Inhibition of cytochrome-bd oxidase in Mycobacterium bovis BCG assessed as replicating ATP by measuring ATP depletion incubated for 15 hrs in absence of Q203 by BacTiter-Glo luminescence assay; design: species or system Mycobacterium tuberculosis variant bovis BCG; in short: as §1

Row | Compound | IC50 [1] [mM] | IC50 [2] [mM]
1 | Clc1ccc(CCNc2ncnc3ccsc23)cc1 | 30.4 | > 50
2 | COc1ccc(CCNc2ncnc3sccc23)cc1 | > 0.05 | 
3 | FC(F)(F)Oc1ccc(CCNc2ncnc3ccsc23)cc1 | 12.6 | > 50
4 | CN(C)c1ccc(CCNc2ncnc3ccsc23)cc1 | 38.9 | > 50
5 | FC(F)(F)c1ccc(Oc2ccc(Nc3ncnc4ccccc34)cc2)cc1 | 0.8 | > 50
6 | FS(F)(F)(F)(F)c1ccc(CCNc2ncnc3ccsc23)cc1 | 27.1 | > 50
7 | FC(F)(F)c1cccc(CCNc2ncnc3ccsc23)c1 | 25.6 | > 50
8 | FC(F)(F)Oc1ccc(CNc2ncnc3ccsc23)cc1 | 38.1 | > 50
9 | CC(C)(C)c1ccc(CCNc2ncnc3ccsc23)cc1 | 5.8 | > 50
10 | Clc1ccc(CCNc2ncnc3ccsc23)cc1Cl | 25.6 | > 50
11 | c1ccc(CCNc2ncnc3ccsc23)cc1 | 43.3 | > 50
12 | Cc1ccc(CCNc2ncnc3ccsc23)cc1 | 40.4 | > 50
13 | FC(F)(F)Oc1ccc(Nc2ncnc3ccsc23)cc1 | 22.9 | > 50
14 | FC(F)(F)c1ccc(CCNc2ncnc3ccsc23)cc1 | 33.1 | > 50
15 | COc1ccc(CCNc2ncnc3ccsc23)cc1 | 42.8 | > 50
16 | FC(F)(F)c1ccccc1CCNc1ncnc2ccsc12 | 12.4 | > 50
17 | COc1nc2ccc(Br)cc2cc1[C@@H](c1ccccc1)[C@@](O)(CCN(C)C)c1cccc2ccccc12 [BEDAQUILINE] | 0.09 | 0.17
